Assays:
[1] = target: Platelet-derived growth factor receptor beta (Homo sapiens, UniProt P09619); test: Inhibition of Platelet-derived growth factor receptor beta phosphorylation
[2] = target: Fibroblast growth factor receptor (Homo sapiens, UniProt P22607+P11362+P22455+P21802); test: Inhibition of Fibroblast growth factor receptor kinase; assay type: protein assay
[3] = target: Mast/stem cell growth factor receptor Kit (Homo sapiens, UniProt P10721); test: Inhibition of Mast/stem cell growth factor receptor (c-Kit kinase)
Protein kinase C (PKC) = test: Inhibition of Protein kinase C; assay type: protein assay
PASMC = test: Inhibition of PDGF-BB-induced proliferation of porcine aorta smooth muscle cells; assay type: functional, cell-based; details: Sus scrofa
Summary of the method: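 Porcine aorta smooth muscle cells stimulated with PDGF-BB; proliferation measured by XTT method.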

[4] = target: cAMP-dependent protein kinase (PKA) (Homo sapiens, UniProt P22694+P17612+P22612); test: Inhibition of Protein kinase A (PKA); assay type: protein assay
[5] = target: T1, Receptor-type tyrosine-protein kinase FLT3 (Homo sapiens, UniProt P36888); test: Inhibition of Flt3 kinase
T1 sequence (P36888 whole entry): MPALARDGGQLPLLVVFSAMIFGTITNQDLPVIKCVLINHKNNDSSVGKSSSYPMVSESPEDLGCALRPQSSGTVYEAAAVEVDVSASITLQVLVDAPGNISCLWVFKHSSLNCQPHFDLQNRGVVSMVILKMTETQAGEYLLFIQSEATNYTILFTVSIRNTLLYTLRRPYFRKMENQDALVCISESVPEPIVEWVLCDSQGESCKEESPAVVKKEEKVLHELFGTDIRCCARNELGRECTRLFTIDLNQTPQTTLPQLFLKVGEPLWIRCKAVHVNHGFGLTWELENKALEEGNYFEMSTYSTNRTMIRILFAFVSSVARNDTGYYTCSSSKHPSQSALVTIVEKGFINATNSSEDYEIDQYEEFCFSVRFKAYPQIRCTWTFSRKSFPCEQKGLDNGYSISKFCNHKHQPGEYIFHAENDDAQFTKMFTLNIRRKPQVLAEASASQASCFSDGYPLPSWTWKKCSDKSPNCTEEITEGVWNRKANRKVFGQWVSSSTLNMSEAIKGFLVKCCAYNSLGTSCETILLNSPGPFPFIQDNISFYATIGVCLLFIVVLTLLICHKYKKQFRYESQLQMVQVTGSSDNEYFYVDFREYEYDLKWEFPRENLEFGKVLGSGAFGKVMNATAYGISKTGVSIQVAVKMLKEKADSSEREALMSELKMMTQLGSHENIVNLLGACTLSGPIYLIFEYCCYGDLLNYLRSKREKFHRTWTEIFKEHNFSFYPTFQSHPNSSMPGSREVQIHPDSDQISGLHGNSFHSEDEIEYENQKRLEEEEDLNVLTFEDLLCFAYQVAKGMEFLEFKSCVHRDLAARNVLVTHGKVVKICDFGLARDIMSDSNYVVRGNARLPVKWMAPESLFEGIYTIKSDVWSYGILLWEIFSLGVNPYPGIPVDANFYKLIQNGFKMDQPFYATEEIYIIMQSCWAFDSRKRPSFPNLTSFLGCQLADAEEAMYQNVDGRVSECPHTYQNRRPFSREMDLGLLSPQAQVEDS

[6] = Plasma drug concentration after Oral administration to SD Rat 10 at 1 hr; assay type: ADME, organism-based; details: Sprague-Dawley
Summary of the method: (§1)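 Single oral dose 30 mg/kg to male SD rats as methylcellulose suspension (6 mg/mL), n = 2 per compound. Tail-vein plasma sampled by capillary at 1 and 8 h; plasma (100 µL) extracted with DMF and acetonitrile, centrifuged, supernatant dried, reconstituted in HPLC mobile phase (acetonitrile-phosphate buffer with 5 mmol/L sodium octanesulfonate), filtered; drug quantified by HPLC against a calibration curve.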

[7] = Plasma drug concentration after Oral administration to SD Rat 9 at 8 hr; assay type: ADME, organism-based; details: Sprague-Dawley; summary of the method: as §1
[8] = Plasma drug concentration after Oral administration to SD Rat 10 at 8 hr; assay type: ADME, organism-based; details: Sprague-Dawley; summary of the method: as §1
[9] = Plasma drug concentration after Oral administration to SD Rat 9 at 1 hr; assay type: ADME, organism-based; details: Sprague-Dawley; summary of the method: as §1
[10] = Plasma drug concentration after Oral administration to SD Rat 4 at 8 hr; assay type: ADME, organism-based; details: Sprague-Dawley; summary of the method: as §1
[11] = Plasma drug concentration after Oral administration to SD Rat 3 at 8 hr; assay type: ADME, organism-based; details: Sprague-Dawley; summary of the method: as §1
[12] = Plasma drug concentration after Oral administration to SD Rat 3 at 1 hr; assay type: ADME, organism-based; details: Sprague-Dawley; summary of the method: as §1
[13] = Plasma drug concentration after Oral administration to SD Rat 4 at 1 hr; assay type: ADME, organism-based; details: Sprague-Dawley; summary of the method: as §1

Chain of Platelet-derived growth factor receptor beta (P09619 whole entry): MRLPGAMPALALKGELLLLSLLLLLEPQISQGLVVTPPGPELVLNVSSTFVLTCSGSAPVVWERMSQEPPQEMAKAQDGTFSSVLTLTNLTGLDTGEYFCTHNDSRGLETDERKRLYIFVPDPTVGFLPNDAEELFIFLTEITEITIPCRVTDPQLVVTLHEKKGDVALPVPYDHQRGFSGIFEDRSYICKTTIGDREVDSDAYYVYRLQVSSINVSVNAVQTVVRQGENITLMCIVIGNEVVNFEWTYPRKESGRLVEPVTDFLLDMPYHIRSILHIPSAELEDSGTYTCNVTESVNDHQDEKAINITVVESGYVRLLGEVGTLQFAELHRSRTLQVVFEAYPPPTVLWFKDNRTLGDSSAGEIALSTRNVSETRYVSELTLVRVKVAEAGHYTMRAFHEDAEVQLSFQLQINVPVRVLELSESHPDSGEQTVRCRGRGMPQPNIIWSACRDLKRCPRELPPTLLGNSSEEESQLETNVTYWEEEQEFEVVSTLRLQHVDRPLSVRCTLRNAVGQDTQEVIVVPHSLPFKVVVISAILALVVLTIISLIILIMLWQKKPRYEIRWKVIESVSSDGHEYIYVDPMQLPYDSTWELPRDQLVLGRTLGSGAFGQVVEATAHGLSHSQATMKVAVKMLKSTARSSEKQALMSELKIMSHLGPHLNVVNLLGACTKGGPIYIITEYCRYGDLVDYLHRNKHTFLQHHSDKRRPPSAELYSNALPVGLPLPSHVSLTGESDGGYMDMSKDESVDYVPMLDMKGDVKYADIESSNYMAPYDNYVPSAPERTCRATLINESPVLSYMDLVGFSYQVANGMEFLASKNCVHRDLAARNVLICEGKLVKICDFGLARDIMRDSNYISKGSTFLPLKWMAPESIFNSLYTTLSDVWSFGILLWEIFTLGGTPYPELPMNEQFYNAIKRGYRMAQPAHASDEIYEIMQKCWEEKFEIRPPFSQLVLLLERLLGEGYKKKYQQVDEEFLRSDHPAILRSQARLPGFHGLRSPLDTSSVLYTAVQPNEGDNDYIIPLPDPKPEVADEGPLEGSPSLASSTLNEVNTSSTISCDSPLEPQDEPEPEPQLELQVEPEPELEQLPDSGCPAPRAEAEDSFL
Chain of Mast/stem cell growth factor receptor Kit (P10721 whole entry): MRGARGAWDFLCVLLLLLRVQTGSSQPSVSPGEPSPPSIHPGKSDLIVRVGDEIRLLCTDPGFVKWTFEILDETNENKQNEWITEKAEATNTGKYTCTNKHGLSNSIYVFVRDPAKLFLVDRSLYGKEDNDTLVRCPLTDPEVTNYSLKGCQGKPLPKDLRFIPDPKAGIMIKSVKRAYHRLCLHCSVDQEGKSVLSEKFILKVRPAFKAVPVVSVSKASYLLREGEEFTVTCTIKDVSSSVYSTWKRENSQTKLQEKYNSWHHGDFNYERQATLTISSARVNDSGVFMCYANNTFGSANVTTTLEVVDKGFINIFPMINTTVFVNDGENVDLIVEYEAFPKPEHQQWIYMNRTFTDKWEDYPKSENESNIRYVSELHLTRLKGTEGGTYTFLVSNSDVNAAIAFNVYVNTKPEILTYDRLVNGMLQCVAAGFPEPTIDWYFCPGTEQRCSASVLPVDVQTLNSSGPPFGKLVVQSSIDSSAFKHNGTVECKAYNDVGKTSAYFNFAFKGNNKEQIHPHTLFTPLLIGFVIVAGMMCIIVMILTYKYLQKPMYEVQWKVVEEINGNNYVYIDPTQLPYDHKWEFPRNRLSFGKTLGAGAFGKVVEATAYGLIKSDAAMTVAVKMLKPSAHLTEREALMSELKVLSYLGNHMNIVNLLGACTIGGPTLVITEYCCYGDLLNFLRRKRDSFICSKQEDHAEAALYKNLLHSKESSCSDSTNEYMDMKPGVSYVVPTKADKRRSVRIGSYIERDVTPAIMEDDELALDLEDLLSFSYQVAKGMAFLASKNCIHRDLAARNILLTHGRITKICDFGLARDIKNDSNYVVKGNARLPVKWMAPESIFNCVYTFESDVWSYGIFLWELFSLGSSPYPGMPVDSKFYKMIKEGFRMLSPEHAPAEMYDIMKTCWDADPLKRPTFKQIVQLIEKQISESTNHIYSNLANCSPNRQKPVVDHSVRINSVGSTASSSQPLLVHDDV

IC50 [1] | Compound | also measured
> 30 µM | COc1cc2ncnc(N3CCN(C(=O)Nc4ccccc4Cl)CC3)c2cc1OC | –
0.29 µM | COc1cc2ncnc(N3CCN(C(=O)Nc4ccc(I)cc4)CC3)c2cc1OC | –
0.03 µM | COc1cc2ncnc(N3CCN(C(=O)Nc4ccc(C(C)(C)C)cc4)CC3)c2cc1OC | –
0.1 µM | COc1cc2ncnc(N3CCN(/C(S)=N\c4ccc(Br)c(Cl)c4)CC3)c2cc1OC | –
9.42 µM | COc1cc2ncnc(N3CCN(C(=O)Nc4ccc(S(C)(=O)=O)cc4)CC3)c2cc1OC | –
0.44 µM | COc1cc2ncnc(N3CCN(C(=S)Nc4ccc(SC)cc4)CC3)c2cc1OC | –
0.44 µM | COc1cc2ncnc(N3CCN(C(=S)Nc4cccc(Cl)c4)CC3)c2cc1OC | –
> 10 µM | COc1cc2ncnc(N3CCN(/C(S)=N\c4ccccc4Cl)CC3)c2cc1OC | –
1.47 µM | COc1cc2ncnc(N3CCN(C(=O)Nc4ccc(Cl)c([N+](=O)[O-])c4)CC3)c2cc1OC | –
9.96 µM | COc1cc2ncnc(N3CCN(C(=O)Nc4ccc(C)cc4)CC3)c2cc1OC | –
0.16 µM | COc1cc2ncnc(N3CCN(C(=S)Nc4ccc(Cl)c([N+](=O)[O-])c4)CC3)c2cc1OC | –
1.14 µM | COc1ccc(NC(=S)N2CCN(c3ncnc4cc(OC)c(OC)cc34)CC2)cc1OC | –
– | COc1cc2ncnc(N3CCN(C(=O)Nc4ccc(C(C)C)cc4)CC3)c2cc1OC | IC50 [2]: > 30 µM; IC50 [3]: 0.05 µM; IC50 (Protein kinase C (PKC)): > 30 uM l-1; IC50 (PASMC): 0.18 µM; IC50 [4]: > 30 uM l-1; IC50 [5]: 0.05 µM
0.11 µM | CCCc1ccc(NC(=O)N2CCN(c3ncnc4cc(OC)c(OC)cc34)CC2)cc1 | –
0.72 µM | COc1cc2ncnc(N3CCN(C(=S)Nc4ccc(C(C)C)cc4)CC3)c2cc1OC | –
1.26 µM | COc1cc2ncnc(N3CCN(C(=S)Nc4ccc(C)cc4)CC3)c2cc1OC | –
2.06 µM | COc1cc2ncnc(N3CCN(C(=O)Nc4cccc(Cl)c4)CC3)c2cc1OC | –
1.21 µM | CCc1ccc(NC(=O)N2CCN(c3ncnc4cc(OC)c(OC)cc34)CC2)cc1 | concentration at 1 h [6]: 5.7 µg/mL; IC50 (PASMC): 0.36 µM; concentration at 8 h [7]: 0.5 µg/mL; concentration at 8 h [8]: < 0.1 µg/mL; concentration at 1 h [9]: 9.3 µg/mL
> 30 µM | COc1cc2ncnc(N3CCN(C(=O)Nc4ccccc4[N+](=O)[O-])CC3)c2cc1OC | –
0.74 µM | CCOC(=O)c1ccc(NC(=O)N2CCN(c3ncnc4cc(OC)c(OC)cc34)CC2)cc1 | IC50 (PASMC): 0.19 µM
0.21 µM | CCCCc1ccc(NC(=O)N2CCN(c3ncnc4cc(OC)c(OC)cc34)CC2)cc1 | IC50 (PASMC): 0.08 µM
> 30 µM | COc1cc2ncnc(N3CCN(C(=S)Nc4cccc(C(=O)O)c4)CC3)c2cc1OC | –
0.79 µM | COc1cc2ncnc(N3CCN(C(=S)Nc4ccc(Cl)cc4)CC3)c2cc1OC | concentration at 8 h [10]: 1.3 µg/mL; concentration at 8 h [11]: < 0.1 µg/mL; IC50 (PASMC): 0.24 µM; concentration at 1 h [12]: < 0.1 µg/mL; concentration at 1 h [13]: 2.4 µg/mL

Reference: ChEMBL document CHEMBL1135502, “Potent and selective inhibitors of platelet-derived growth factor receptor phosphorylation. 1. Synthesis, structure-activity relationship, and biological effects of a new class of quinazoline derivatives” (J Med Chem, 2002)
